Measured values from different studies.
Each line is one published result; the experiments were not run side by side.
Cell line: U-87 MG
Observed: cell growth or viability

Compound	technique	concentration	time	quantity	result
Cn1nnc2c(C(N)=O)ncn2c1=O	MTT	–	72 h	IC50	596 µM
Cn1nnc2c(Cl)ncn2c1=O	resazurin	–	7 days	IC50	15 µM
COc1cc(Nc2nccc(-c3cnn4nc(OC)ccc34)n2)cc(C(F)(F)F)c1	ATP luminescence	–	–	IC50	0.84 µM
Fc1ccc2[nH]cc(CNCC3(N4CCC(F)C4)COC3)c2c1 (centres unmarked)	–	30 µM	48 h	viability	94.6%
Cn1nnc2c(C(N)=O)ncn2c1=O	resazurin	–	7 days	IC50	51 µM
COc1cccc2c1C(=O)c1c(O)c3c(c(O)c1C2=O)C[C@@](O)(C(=O)CO)C[C@@H]3O[C@H]1C[C@H](N)[C@H](O)[C@H](C)O1	SRB	–	–	IC50	0.1 µM
COc1cccc2c1C(=O)c1c(O)c3c(c(O)c1C2=O)C[C@@](O)(C(=O)CO)C[C@@H]3O[C@H]1C[C@H](N)[C@H](O)[C@H](C)O1	WST-1	–	72 h	IC50	0.04 µM
c1cc2cc(CNCC3(N4CCCC4)COC3)ccc2[nH]1	–	30 µM	48 h	viability	98.6%
Cc1cc(NC(=O)c2cccc3cc(-c4cccc5[nH]nc(N)c45)ccc23)ccc1F	CCK-8	–	72 h	IC50	> 20 µM
Cn1nnc2c(-c3ccccc3)ncn2c1=O	resazurin	–	7 days	IC50	9 µM
c1cc2c(cc1CNCC1(N3CCCC3)COC1)OCCO2	–	30 µM	48 h	viability	95.7%
Oc1c(C(c2ccc(F)cc2)N2CCCCC2)ccc2c1CCC2 (centres unmarked)	MTT	30 µM	–	inhibition	28%
FC1CCN(C2(CNCc3ccc(-c4ccccc4)o3)COC2)C1 (centres unmarked)	–	30 µM	48 h	viability	46.6%
Cc1ccc(C(=O)Nc2ccc(Oc3cc4cnn(C)c4cc3-c3cn[nH]c3)c(F)c2)c(=O)n1-c1ccc(F)cc1	ATP luminescence	–	–	IC50	0.129 µM
CCN(CC)C(=O)c1ncn2c(=O)n(C)nnc12	resazurin	–	7 days	IC50	80 µM
CC(C)C[C@H](NC(=O)[C@H](Cc1ccccc1)NC(=O)c1cnccn1)B(O)O	ATP luminescence	–	–	IC50	0.02 µM
Fc1ccc2c(CNCC3(N4CCC(F)C4)COC3)c[nH]c2c1 (centres unmarked)	–	30 µM	48 h	viability	97.6%
